eLon inh: inhibits E. coli Lon protease. 360,000 tested, 0.42% active. AID 602123. inhibition, % at 7.94 µM. P0A9M0. purified E. coli Lon protease, fluorescence polarization; in the data active = inhibition above about 13%, passing the limit was not always enough;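 note: 0% = enzyme with probe and DMSO and 100% = no enzyme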
PRMT1 FP inh: PRMT1 (human) inhibition, primary screen. recombinant PRMT1, activity-based probe fluorescence polarization. inhibition, % at 2.79 µM. 370,000 tested, 1.3% active. AID 652257;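 active = inhibition above about 21% made by adding two undisclosed values, limit read from the data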
GSTO1 counter: GSTO1 inhibition, counter-screen for RBBP9 inhibitors | P78417 | recombinant GSTO1, activity-based probe fluorescence polarization | inhibition, % at 5.96 µM | 300,000 tested, 1.1% active | AID 1974;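 active = inhibition above the campaign mean inhibition plus 3 SD, cut at about 35% in these data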;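 note: 0% = GSTO1-1 with DMSO and 100% = wells lacking GSTO1-1 enzyme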
Target sequence (P78417 whole entry, looked up): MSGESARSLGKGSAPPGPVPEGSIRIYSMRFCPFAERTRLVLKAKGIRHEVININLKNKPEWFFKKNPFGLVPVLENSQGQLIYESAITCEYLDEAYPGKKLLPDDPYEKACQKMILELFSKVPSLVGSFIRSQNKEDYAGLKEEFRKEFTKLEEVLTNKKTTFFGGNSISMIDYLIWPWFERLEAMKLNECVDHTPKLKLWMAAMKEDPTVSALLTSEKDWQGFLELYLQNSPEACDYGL
TDP2 absorb: blocks human TDP2 phosphodiesterase activity | 370,000 tested, 0.34% active | recombinant TDP2, T5PNP hydrolysis, p-nitrophenol absorbance 415 nm | inhibition, % at 12.8 µM | O95551 | AID 720702;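 active = inhibition above the mean of all tested compounds plus 3 SD, set per campaign, cut at about 25% in these data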;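 note: 0% = DMSO with enzyme and 100% = buffer with substrate but no TDP2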
Target sequence (O95551 whole entry, looked up): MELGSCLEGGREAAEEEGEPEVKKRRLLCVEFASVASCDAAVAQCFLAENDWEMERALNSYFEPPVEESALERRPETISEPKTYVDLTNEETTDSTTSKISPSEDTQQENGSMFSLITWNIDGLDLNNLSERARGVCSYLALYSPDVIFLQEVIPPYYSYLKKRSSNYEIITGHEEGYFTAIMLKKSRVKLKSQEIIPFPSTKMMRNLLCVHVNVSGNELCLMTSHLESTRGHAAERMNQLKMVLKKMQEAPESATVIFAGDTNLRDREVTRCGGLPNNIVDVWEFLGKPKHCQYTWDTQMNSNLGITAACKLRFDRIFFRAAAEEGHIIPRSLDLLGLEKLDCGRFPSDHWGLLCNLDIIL
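System: recombinant human TDP2 / Amount: 120 nM TDP2 per well / Also added: 5 mM T5PNP chromogenic substrate / Doses: 12.8 µM single point, 1% DMSO / Incubation: 2 h at 37 °C / Detection: p-Nitrophenol epi absorbance / Evaluation: % inhibition relative to enzyme-containing and enzyme-free wells / Repeats: singlicate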
PAD4 FP inh: blocks human protein arginine deiminase 4; Q9UM07; inhibition, % at 6.36 µM; recombinant PAD4, RCA probe fluorescence polarization; 330,000 tested, 0.41% active;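 active = percent inhibition above a cutoff equal to the mean of all tested compounds plus 3 SD, cut at about 15% in these data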;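 note: 0% = PAD4 with RCA probe and DMSO and 100% = probe without PAD4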
GSTO1 confirm: confirmation of human GSTO1 inhibitors. 2,400 tested, 54% active. AID 2176. recombinant GSTO1, probe fluorescence polarization. inhibition, % at 5.96 µM. shares compounds with GSTO1 counter;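 active = inhibition above the primary screen's cutoff, its mean inhibition plus 3 SD, cut at about 35% in these data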;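 note: loss of polarization as inhibitors block binding of rhodamine sulfonate ester activity probe; 0% = GSTO1 with DMSO and 100% = wells lacking GSTO1 enzyme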
GSTO1 ABPP inh: inhibitors of recombinant human GSTO1 | 130 tested, 30% active | AID 463110 | inhibition, % at 1 µM | shares compounds with GSTO1 counter | gel ABPP SE-Rh probe fluorescence;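 active = inhibition of the enzyme GSTO1 above about 75%, limit read from the data; inactive = inhibition below that limit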
Starred values were filed as active, the others as inactive; / = no result shown. A selection: hits, their analogues and other compounds. The true share with any hit is near 2.5%.

SMILES	eLon inh	PRMT1 FP inh	GSTO1 counter	TDP2 absorb	PAD4 FP inh	GSTO1 confirm	others
COCCCNC1=C(Cl)C(=O)c2ccccc2C1=O	6.5	-1.6	48.4*	22.3	-11.2	12.5
CC1=NN(c2ccccc2)C(=O)/C1=C\N(O)c1ccccc1	0.2	2.3	47.6*	13.9	-11.4	40.6*
COc1ccc(NC(=O)CN(C)C(=O)c2cc3c(s2)CCC3)cc1	10.8	/	59.1*	/	-3.6	16.6
COc1cc(CNc2ccc(N3CCCC3)cc2)ccc1OCc1ccccc1F	-2.1	/	45.7*	/	-11.6	35.1*
COCCNC(=O)C1(C)CCCN(C(=O)c2cc(C)oc2C)C1 (stereo unspecified)	6.5	-3.4	/	-13.1	/	/
COc1ccc(N(CC2CO2)S(=O)(=O)c2ccc(C)cc2)cc1 (stereo unspecified)	-0.7	-2.7	80.7*	-7.0	1.1	85.3*	GSTO1 ABPP inh=26.0
O=C(c1cc2ccccc2o1)N1CCN(S(=O)(=O)c2cccs2)CC1	-4.6	2.5	2.5	15.5	1.7	/
S=c1[nH]c2ccccc2n2c(=S)[nH]nc12	-33.5	9.3	59.4*	7.4	2.5	38.5*
COc1cc(Sc2ccc(C)cc2)c(OC)cc1N	5.9	35.2*	47.3*	-2.6	-19.0	7.4
Nc1c(C(=O)NCc2ccco2)c2nc3ccccc3nc2n1CCc1ccc(F)cc1	-18.6	5.5	75.3*	0.9	37.1*	57.9*
O=C(Nc1nc2cc3c(cc2s1)OCCO3)c1ccncc1	0.2	-2.5	-0.4	-7.9	-8.2	/
O=c1[nH]c(=O)n(C2OC(CO)C(O)C(O)C2O)cc1F (stereo unspecified)	/	-0.8	/	-1.1	/	/
COc1cccc(Cn2c(N)c(C#N)c3nc4ccccc4nc32)c1OC	-16.9	1.2	40.8*	-7.7	-12.1	-2.3
CC(C)OC(=O)c1ccc(NC(=O)c2ccccc2)cc1	-5.7	-1.0	1.5	-4.2	-0.5	/
COc1cccc(-c2nc(CCl)cs2)c1OC	0.5	3.0	60.9*	-2.5	-5.1	99.4*	GSTO1 ABPP inh=51.0
COc1c(-c2ccc(O)c(O)c2)oc2cc(O)cc(O)c2c1=O	2.0	1.0	40.5*	0.8	-6.0	22.3
O=S(=O)(c1ccccc1)N(CC1CO1)c1cccc2ccccc12 (stereo unspecified)	-4.6	-2.2	75.1*	0.4	-3.7	90.1*	GSTO1 ABPP inh=20.0
O=C(CCl)Nc1c2c(nn1-c1ccccc1)CSC2	3.2	17.9	97.9*	7.9	1.3	98.0*
COc1ccccc1C(=O)NC(=S)Nc1ccccc1N1CCCC1	-6.8	12.1	39.7*	-23.3	3.7	8.3
COC(CNC(=O)[C@H](Cc1c[nH]c2ccccc12)NC1(C(=O)NC(c2ccccc2)c2ccccc2)CCCCC1)OC	/	-3.3	/	-3.9	/	/
CSc1nc2c(c(=O)[nH]1)C(c1ccccc1)C1=C(CC(C)(C)CC1=O)N2 (stereo unspecified)	8.9	0.7	-1.8	0.7	0.7	/
CCCC(=O)N1CCC[C@]2(CC[C@@H](CCC(C)=O)O2)C1	/	-1.6	/	6.6	/	/
N#CC1=C(N)SC(N)=C(C#N)C1c1ccc(C(F)(F)F)cc1	/	/	0.5	/	-13.0	/
COC(=O)c1ccc(CC(=O)c2c(C)cc(O)cc2O)o1	3.7	24.4*	43.2*	3.6	-12.5	11.7
CCOC(=O)c1c(NC(=O)C2CCCCC2C(=O)O)sc2c1CCCCC2 (stereo unspecified)	0.4	2.4	54.0*	9.7	1.2	46.9*
SMILES	eLon inh	PRMT1 FP inh	GSTO1 counter	TDP2 absorb	PAD4 FP inh	GSTO1 confirm	others
COc1ccc(N(C(=O)CCl)C(C(=O)NCCc2ccccc2)c2cccs2)cc1Cl (stereo unspecified)	1.0	2.2	89.2*	3.8	9.8	90.5*	GSTO1 ABPP inh=92.0*
Cn1c(O)c(N=NC(=S)Nc2ccccc2F)c2cc(S(=O)(=O)N3CCOCC3)ccc21	10.7	-0.5	/	10.7	/	/
COc1ccc(OC)c2c1C(=O)C(Cl)=C(Cl)C2=O	7.3	90.9*	57.5*	-5.9	-7.4	7.8
Oc1ccc(/C=N/Nc2cccc3cccnc23)c(O)c1	-1.3	8.9	38.0*	0.3	-0.8	5.6
CCc1cccc(CC)c1N1C(=O)COCC1=O	-4.9	1.3	/	7.0	/	/
COc1cc(NC(=O)C2CCCN(S(=O)(=O)c3cccc4cccnc34)C2)cc(OC)c1 (stereo unspecified)	/	0.3	/	-0.7	/	/
O=c1c(O)c(-c2cc(O)c(O)c(O)c2)oc2cc(O)cc(O)c12	5.7	53.9*	78.8*	-6.2	-6.3	48.0*
O=C1c2ccccc2C(=O)N1CCN1CCCCC1	3.1	6.8	2.8	-2.6	-0.1	/
Cc1nccn1CCCNC(=O)c1nc(Cn2cc([N+](=O)[O-])cn2)no1	2.3	-6.9	3.4	-15.8	-5.4	/
CCCN(C(=O)CCl)C1=CCCCC1	-2.7	-3.3	38.2*	8.9	-3.6	57.9*	GSTO1 ABPP inh=63.0
CCN(CC(=O)Nc1c(F)cccc1F)C(=O)CNC(=O)COc1ccccc1	-14.9	2.2	3.2	7.8	8.6	/
CCC[C@H]1[C@@H](OC(=O)NC2CCCCC2)CC[C@@]23CCCN2C(=O)CCC[C@@H]13	/	-6.2	/	6.5	/	/
Cc1cccc(-c2nnc(SCCOc3ccc4c(C)cc(=O)oc4c3)o2)c1	-6.2	1.2	40.2*	-8.1	-0.6	24.9
CCc1cc(C(=O)N=Nc2c(O)[nH]c3ccc([N+](=O)[O-])cc23)c2ccccc2n1	-9.1	0.8	43.3*	12.4	-7.1	/
C#CCNC(=O)C[C@H]1C[C@@]2(C(=O)OC)C(=C[C@H](C(C)C)O[C@@H]2C2CC2)N(CCC2=CCCCC2)C1=O	/	-3.0	/	2.2	/	/
CC(C)(C)NC(=O)CN1CCN(C(=O)CCl)CC1	-0.7	2.4	81.7*	4.5	-2.4	96.1*	GSTO1 ABPP inh=33.0
CN(C)CCNC(=O)c1ccc(Cl)s1	-13.7	-1.2	5.4	6.6	-3.8	/
NC(=O)C1CCN(c2nc(-c3ccc(Oc4ccccc4)cc3)cs2)CC1	/	0.5	/	-0.7	/	/
Cc1ccc(-c2nc3c(C)cc(Br)cn3c2Cc2ccsc2)cc1	6.9	1.7	/	1.9	/	/
Cc1cc(C(=O)CSc2nnc(N)s2)c(C)n1CCc1ccc(F)cc1	1.7	2.5	2.6	0.4	-2.5	/
CC(C)CN1C(=O)C[C@@]2(C(=O)N(C)c3ccc(NC(=O)c4cc(F)ccc4F)cc32)C1c1ccccc1 (stereo partly specified)	/	-1.7	/	3.6	/	/
O=C1/C(=C\c2ccc(O)c(O)c2)N=C2CCCCCN12	-95.9	-0.3	44.4*	-20.1	1.6	5.9
COc1ccc(-c2cc(=O)oc3c(O)c(O)ccc23)cc1	14.8	8.7	57.8*	-1.9	7.0	18.8
CC1CCN(C2=C(NS(=O)(=O)c3ccc(Cl)cc3)C(=O)c3ccccc3C2=O)CC1	-8.8	-1.6	31.1	-0.8	-7.4	/
CC(C)(C)c1ccc(O)c(N)c1	/	/	38.4*	/	-14.6	1.0
